Assay results gathered from unrelated publications.
Lines come from different studies, so protocols differ.
Target: STE20-like serine/threonine-protein kinase (SLK, Homo sapiens, UniProt Q9H2G2)

SMILES | observed | action | technique | cell line | tested at | quantity | result
Cc1c[nH]c2nccc(Oc3c(F)cc(Nc4cc(Cl)nc(N)n4)cc3F)c12 | cell-free assay |  | competition with immobilised ligand |  | 0.1 µM | remaining binding | 97%
CS(=O)(=O)CCNCc1ccc(-c2ccc3ncnc(Nc4ccc(OCc5cccc(F)c5)c(Cl)c4)c3c2)o1 | cell-free assay |  |  |  | 0.5 µM | remaining signal | 85.1%
CC/C(=N\NC(=O)NCc1cccc(O)c1)c1ccc(O)c(C)c1O | enzyme activity | inhibitor |  |  | 0.1 µM | inhibition | 4%
Cn1c2c(Cl)c(Cl)ccc2c2cn[nH]c(=O)c21 | thermal stability |  | DSF |  | 10 µM | ΔTm | 0.4 °C
CC(C)(C)c1nc(-c2cccc(NS(=O)(=O)c3c(F)cccc3F)c2F)c(-c2ccnc(N)n2)s1 | enzyme activity | inhibitor | radiometric |  | 1 µM | remaining activity | 90%
CN(C)CC#Cc1ccc(OCCCc2sc(N3CCc4cccc(C(=O)Nc5nc6ccccc6s5)c4C3)nc2C(=O)O)c(F)c1 | cell-free assay |  | competition with immobilised ligand |  | 1 µM | remaining binding | 100%
CCN1CCC2(CC1)NC(=O)c1c(c3ccc(Cl)c(Cl)c3n1C)C2C#N (racemic) | thermal stability |  | DSF |  | 10 µM | ΔTm | 0.1 °C
COc1cc(-c2cc(-c3ccc(N4CCNCC4)cc3)cnc2C)cc(OC)c1OC | enzyme activity | inhibitor |  |  | 1 µM | inhibition | 43%
Cc1ccc(C(=O)Nc2ccc(CN3CCN(C)CC3)c(C(F)(F)F)c2)cc1C#Cc1cnc2cccnn12 | enzyme activity | inhibitor |  |  | 23.5 nM | remaining activity | 7%
Cn1c2c(c3ccccc31)C(C#N)C(C)(C)NC2=O (stereo not shown) | thermal stability |  | DSF |  | 10 µM | ΔTm | -0.1 °C
O=C1NC(=O)c2cc(Nc3ccc(F)cc3)c(Nc3ccc(F)cc3)cc21 | cell-free assay |  |  |  | 0.5 µM | remaining signal | 65.5%
Cn1nc(C(=O)NCc2ccc(C(=O)O)cc2)cc1-c1ccc2[nH]ccc2c1 | cell-free assay |  | competition with immobilised ligand |  | 0.1 µM | remaining binding | 65%
CCN(CC)CCNC(=O)c1c(C)[nH]c(/C=C2\C(=O)Nc3ccc(F)cc32)c1C | cell-free assay |  |  |  | 0.5 µM | remaining signal | 63.8%
CNC(=O)Nc1ccc2c(c1)CC[C@@]21OC(=O)N(CC(=O)N(Cc2ccc(F)cc2)[C@@H](C)C(F)(F)F)C1=O | cell-free assay |  | competition with immobilised ligand |  | 1 µM | remaining binding | 82%
CNC(=O)c1cc(Oc2ccc(NC(=O)Nc3ccc(Cl)c(C(F)(F)F)c3)cc2)ccn1 | cell-free assay |  |  |  | 0.5 µM | remaining signal | 96.8%
CC1=C(C#N)C(c2ccc3c(c2)c(NC(=O)c2ccccc2C)nn3C)C(C#N)=C(C)N1 | cell-free assay |  | competition with immobilised ligand |  | 1 µM | remaining binding | 88%
CCOc1cc(-c2nncn2C)ccc1Nc1ncc2cc(C)nc(NCC(C)(C)C)c2n1 | cell-free assay |  | TR-FRET |  | 1 µM | inhibition | ≤ 15%
N#CCCc1ccc2c(c1)-c1[nH]c3ccc([N+](=O)[O-])cc3c1CC(=O)N2 | cell-free assay |  |  |  | 0.5 µM | remaining signal | 87.2%
Cn1c2c(c3ccc(Cl)c(Cl)c31)C(C#N)C1(CCNCC1)NC2=O (racemic) | thermal stability |  | DSF |  | 10 µM | ΔTm | -0.1 °C
O=C(O)c1cc(-c2ccc(C3CCNCC3)cc2)c2ccc(-c3ccc(C(F)(F)F)cc3)cc2c1 | cell-free assay |  | competition with immobilised ligand |  | 1 µM | remaining binding | 100%
CCN1CCN(Cc2ccc(NC(=O)c3ccc(C)c(Oc4ccnc5[nH]ccc45)c3)cc2C(F)(F)F)CC1 | target engagement in cells | inhibitor | chemoproteomics | Huh-7 | 1 µM | inhibition | -70.4%
CC(=O)C1=C(C)N(c2cccc(C(F)(F)F)c2)C(=O)N[C@@H]1c1ccc(C#N)nc1 | cell-free assay |  | competition with immobilised ligand |  | 1 µM | remaining binding | 98.4%
O=C(Nc1cnn(-c2csc(C(=O)NC3COC3)c2)c1)Nc1ccccc1Cl | enzyme activity | inhibitor |  |  | 5 µM | remaining activity | 89.7%
CCS(=O)(=O)c1cc2cc(C[C@](O)(CC(C)(C)c3ccc(F)cc3C(N)=O)C(F)(F)F)[nH]c2cn1 | cell-free assay |  | competition with immobilised ligand |  | 1 µM | remaining binding | 100%
Cc1sc(C(=O)NC2COC2)cc1-n1cc(NC(=O)Nc2c(F)cccc2Cl)cn1 | enzyme activity | inhibitor |  |  | 10 µM | remaining activity | 99.7%
